Data reported in ChEMBL document CHEMBL6115053, “Optimization and Characterization of N-Acetamide Indoles as Antimalarials That Target PfATP4” (J Med Chem, 2025).
In brackets after ≈: the same amount, converted by molar mass. Activity calls are given as the source filed them. The calls are words filed in the database; no cut-off is given here.

Legend:
[1] = tested on: Plasmodium falciparum; experiment: Antiplasmodial activity against asexual Plasmodium falciparum 3D7 infected in human […] cells assessed as reduction in parasite growth measured for 72 hrs by LDH assay; assay type: functional, organism-based; settings: 3D7, 72 h
[2] = tested on: HepG2; experiment: Cytotoxicity against human HepG2 cells assessed as inhibition of cell growth incubated for 48 hrs by celltiterglo assay; assay type: toxicity, cell-based; settings: hepg2, 48 h
[3] = Metabolic stability in mouse liver microsome assessed as intrinsic clearance; assay type: ADME; settings: microsomes
[4] = Lipophilicity, logD of compound at pH 7.4 by shake-flask method; assay type: physicochemical; settings: buffer
[5] = Metabolic stability in rat hepatocyte […] assessed as intrinsic clearance measured per 10^6 cells; assay type: ADME, cell-based; settings: hepatocytes
[6] = Metabolic stability in human liver microsome assessed as intrinsic clearance; assay type: ADME; settings: microsomes
[7] = Aqueous solubility in PBS buffer at pH 7.4; assay type: physicochemical
[8] = tested on: Plasmodium falciparum; experiment: Antimalarial activity against synchronized-ring stage Plasmodium falciparum 3D7 assessed as reduction in parasitemia at 10 times EC50 measured at 72 hrs post-treatment by LDH assay; assay type: functional, organism-based
Procedure, shortened: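 Parasite reduction ratio assay in P. falciparum 3D7 with an LDH read-out. Means and SDs were taken from three replicate experiments.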

[9] = tested on: Plasmodium falciparum; experiment: Antiplasmodial activity against Plasmodium falciparum 3D7 infected in RBC assessed as reduction in parasite growth measured for 8 hrs by Giemsa-staining based microscopic analysis; assay type: functional, organism-based
Procedure, shortened: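 Giemsa-stained thin smears were read at 8 h and the percentages of extracellular and intracellular parasites counted, compared with untreated parasites at 0 h.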

SMILES | EC50 [1] [µM] | CC50 [2] [µM] | also measured
Cc1ccc(NC(=O)Cn2ccc3ccc(-c4nnc(C)o4)cc32)cc1 | 5.35 | > 40 | –
Cc1nnc(-c2ccc3ccn(CC(=O)Nc4cc(Cl)cc(Cl)c4)c3c2)o1 | 3.88 | > 40 | –
Cc1nnc(-c2ccc3ccn(CC(=O)Nc4cc(F)ccc4Cl)c3c2)o1 | 0.683 | > 40 | –
Cc1cccc(NC(=O)Cn2ccc3ccc(-c4nnc(C)o4)cc32)c1 | 2.8 | > 40 | –
Cc1cc(-c2ccc3ccn(CC(=O)Nc4ccccc4Cl)c3c2)cnn1 | 3.65 | – | –
Cc1nnc(-c2ccc3ccn(CC(=O)Nc4cc(F)cc(F)c4)c3c2)o1 | 1.18 | > 40 | –
O=C(Cn1ccc2ccc(-c3cnn(CC(F)(F)F)c3)cc21)Nc1ccccc1Cl | > 10 | – | –
Cc1cc2ccc(-c3cnn(C)c3)cc2n1CC(=O)Nc1ccccc1Cl | – | > 40 | –
Cc1nnc(-c2ccc3ccn(CC(=O)Nc4ccccc4)c3c2)o1 | 1.63 | > 40 | –
Cc1cc(-c2ccc3ccn(CC(=O)Nc4ccccc4Cl)c3c2)ccn1 | 2.83 | – | –
CC(C)n1cc(-c2ccc3ccn(CC(=O)Nc4ccccc4Cl)c3c2)cn1 | > 10 | – | –
Cn1cc(-c2cc3c(ccn3CC(=O)Nc3ccccc3Cl)cn2)cn1 | 8.45 | > 40 | –
Cn1ccc(-c2ccc3ccn(CC(=O)Nc4ccccc4Cl)c3c2)n1 | > 10 | – | –
Cc1noc(-c2ccc3ccn(CC(=O)Nc4ccccc4Cl)c3c2)n1 | > 10 | – | –
COc1cc(NC(=O)Cn2ccc3ccc(-c4cn(C)nc4C)cc32)cc(OC)c1OC | 0.1 | > 40 | intrinsic clearance (CLint) [3]: 207 µL/min/mg; logD [4]: 3.2; intrinsic clearance (CLint) [5]: 11 uL/min/10^6 cells; intrinsic clearance (CLint) [6]: 105 µL/min/mg; solubility kinetic [7]: 8.6 µM (≈ 3.74 µg/mL)
COc1cc(NC(=O)Cn2cc(Cl)c3cc(F)c(-c4cn(C)nc4C)cc32)cc(OC)c1OC | 0.108 | > 40 | intrinsic clearance (CLint) [3]: 73 µL/min/mg; logD [4]: 4.8; intrinsic clearance (CLint) [5]: 5.7 uL/min/10^6 cells; intrinsic clearance (CLint) [6]: 64 µL/min/mg; solubility kinetic [7]: 2.5 µM (≈ 1.22 µg/mL)
Cc1nnc(-c2ccc3ccn(CC(=O)Nc4cccc(Cl)c4Cl)c3c2)o1 | 1.33 | > 40 | –
COc1cc(NC(=O)Cn2ccc3ccc(-c4nnc(C)o4)cc32)cc(OC)c1 | 1.18 | > 40 | –
Cc1nnc(-c2ccc3ccn(CC(=O)Nc4ccc(C(F)(F)F)cc4)c3c2)o1 | 2.1 | > 40 | –
Cc1c(-c2ccc3ccn(CC(=O)Nc4ccccc4Cl)c3c2)cnn1C | 0.248 | > 40 | –
Cc1n[nH]c(C)c1-c1ccc2ccn(CC(=O)Nc3ccccc3Cl)c2c1 | 3.6 | > 40 | –
Cc1cn(CC(=O)Nc2ccccc2Cl)c2cc(-c3cnn(C)c3)ccc12 | 0.868 | > 40 | –
Cc1nnc(-c2ccc3ccn(CC(=O)Nc4ccccc4C)c3c2)o1 | 1.18 | – | –
Cc1nnc(-c2ccc3ccn(CC(=O)Nc4ccncc4Cl)c3c2)o1 | 7.13 | > 40 | –
Cn1cc(-c2ccc3ccn(CC(=O)Nc4ccccc4Cl)c3n2)cn1 | 1.53 | > 40 | logD [4]: 3.3; intrinsic clearance (CLint) [5]: 92 uL/min/10^6 cells; intrinsic clearance (CLint) [6]: 458 µL/min/mg; solubility kinetic [7]: 2.5 µM (≈ 0.915 µg/mL)

SMILES | EC50 [1] [µM] | CC50 [2] [µM] | also measured
CCn1cc(-c2ccc3ccn(CC(=O)Nc4ccccc4Cl)c3c2)cn1 | > 10 | > 40 | –
COc1ccc(NC(=O)Cn2ccc3ccc(-c4nnc(C)o4)cc32)cc1OC | 1.55 | > 40 | –
Cc1nnc(-c2ccc3ccn(CC(=O)Nc4cccc(C#N)c4)c3c2)o1 | 0.99 | > 40 | –
Cc1nnc(-c2ccc3ccn(CC(=O)Nc4ccccc4F)c3c2)o1 | 2.1 | > 40 | –
COc1ccc(NC(=O)Cn2ccc3ccc(-c4nnc(C)o4)cc32)cc1 | 7.8 | > 40 | –
Cc1nnc(-c2ccc3ccn(CC(=O)Nc4cccc(F)c4)c3c2)o1 | 1.45 | > 40 | –
COc1cc(NC(=O)Cn2ccc3ccc(-c4cnn(C)c4)cc32)cc(OC)c1OC | 0.385 | > 40 | logD [4]: 3.5; intrinsic clearance (CLint) [5]: 4.6 uL/min/10^6 cells; intrinsic clearance (CLint) [6]: 95 µL/min/mg; solubility kinetic [7]: 4.6 µM (≈ 1.93 µg/mL)
COc1cc(NC(=O)Cn2cc(Cl)c3ccc(-c4cnn(C)c4)cc32)cc(OC)c1OC | 0.049 | > 40 | intrinsic clearance (CLint) [3]: 53 µL/min/mg; logD [4]: 4.2; intrinsic clearance (CLint) [5]: < 1 uL/min/10^6 cells; intrinsic clearance (CLint) [6]: 15 µL/min/mg; solubility kinetic [7]: 2.5 µM (≈ 1.14 µg/mL)
O=C(Cn1ccc2ccc(-c3nnco3)cc21)Nc1ccccc1Cl | > 10 | – | –
Cc1cccc(-c2ccc3ccn(CC(=O)Nc4ccccc4Cl)c3c2)c1 | 1.11 | > 40 | –
O=C(Cn1ccc2ccc(-c3cnn(C(F)(F)F)c3)cc21)Nc1ccccc1Cl | > 10 | – | –
Cc1nn(C)cc1-c1ccc2ccn(CC(=O)Nc3ccccc3Cl)c2c1 | 0.23 | > 40 | –
Cc1nnc(-c2ccc3ccn(CC(=O)Nc4ccc(F)cc4)c3c2)o1 | 3.8 | > 40 | –
Cn1cc(-c2ccc3ccn(CC(=O)Nc4ccccc4Cl)c3c2)c(C(F)(F)F)n1 | 0.043 | > 40 | logD [4]: 4.7; intrinsic clearance (CLint) [5]: 92 uL/min/10^6 cells; intrinsic clearance (CLint) [6]: 488 µL/min/mg; solubility kinetic [7]: 2.5 µM (≈ 1.08 µg/mL)
Cc1nnc(-c2ccc3ccn(CC(=O)Nc4ccc(C#N)cc4)c3c2)o1 | > 10 | – | –
Cn1cc(-c2ccc3c(Br)cn(CC(=O)Nc4ccccc4Cl)c3c2)cn1 | 0.165 | > 40 | –
Cn1cc(-c2ccc3c(Cl)cn(CC(=O)Nc4ccccc4Cl)c3c2)cn1 | 0.138 | > 40 | intrinsic clearance (CLint) [3]: 177 µL/min/mg; logD [4]: 4.6; intrinsic clearance (CLint) [5]: 29 uL/min/10^6 cells; intrinsic clearance (CLint) [6]: 65 µL/min/mg; solubility kinetic [7]: < 2.5 µM
Cc1nnc(-c2ccc3ccn(CC(=O)Nc4cccnc4Cl)c3c2)o1 | 1.17 | > 40 | logD [4]: 2.1; intrinsic clearance (CLint) [5]: 27 uL/min/10^6 cells; intrinsic clearance (CLint) [6]: 57 µL/min/mg; solubility kinetic [7]: 73 µM (≈ 26.8 µg/mL)
Cn1cc(-c2cnc3ccn(CC(=O)Nc4ccccc4Cl)c3c2)cn1 | > 10 | – | –
Cn1cc(-c2ccc3c(F)cn(CC(=O)Nc4ccccc4Cl)c3c2)cn1 | 0.33 | > 40 | –
Cn1cc(-c2ccc3ncn(CC(=O)Nc4ccccc4Cl)c3c2)cn1 | > 10 | – | –
Cc1nnc(-c2ccc3ccn(CC(=O)Nc4cccc(F)c4Cl)c3c2)o1 | 1.33 | > 40 | –
Cc1nnc(-c2ccc3ccn(CC(=O)Nc4c(F)cccc4F)c3c2)o1 | 1.65 | > 40 | –
Cc1nnc(-c2ccc3ccn(CC(=O)N(C)c4ccccc4)c3c2)o1 | > 10 | – | –
Cc1nnc(-c2ccc3ccn(CC(=O)Nc4ccncc4)c3c2)o1 | 4.68 | > 40 | –

SMILES | EC50 [1] [µM] | CC50 [2] [µM] | also measured
Cc1nnc(-c2ccc3ccn(CC(=O)Nc4cc(F)ccc4F)c3c2)o1 | 1.25 | > 40 | –
CC(C(=O)Nc1ccccc1Cl)n1ccc2ccc(-c3cnn(C)c3)cc21 (centres undefined) | – | > 40 | –
Cn1cc(-c2ccc3cnn(CC(=O)Nc4ccccc4Cl)c3c2)cn1 | > 10 | – | –
Cc1nn(C)c(C)c1-c1ccc2ccn(CC(=O)Nc3ccccc3Cl)c2c1 | 0.31 | > 40 | –
Cc1nnc(-c2ccc3ccn(CC(=O)Nc4cccc(Cl)c4)c3c2)o1 | 0.898 | > 40 | –
Cc1ccc(-c2ccc3ccn(CC(=O)Nc4ccccc4Cl)c3c2)cn1 | > 10 | – | –
CCc1nc(N)nc(N)c1-c1ccc(Cl)cc1 | – | – | Activity [8]: Active
Cc1nnc(-c2ccc3ccn(CC(=O)Nc4ccc(Cl)cc4)c3c2)o1 | 4.47 | > 40 | –
Cc1nnc(-c2ccc3ccn(CC(=O)Nc4ccccn4)c3c2)o1 | 4.78 | > 40 | –
O=C(Cn1ccc2ccc(-c3cnn(-c4ccccc4)c3)cc21)Nc1ccccc1Cl | > 10 | – | –
Cc1nnc(-c2ccc3ccn(CC(=O)Nc4cccnc4)c3c2)o1 | 4.25 | > 40 | –
Cc1ncc(-c2ccc3ccn(CC(=O)Nc4ccccc4Cl)c3c2)s1 | 1.9 | > 40 | –
Cc1ccc(-c2ccc3ccn(CC(=O)Nc4ccccc4Cl)c3c2)cc1 | > 10 | – | –
Cc1nnc(-c2ccc3ccn(CC(=O)Nc4cccc(C(F)(F)F)c4)c3c2)o1 | 0.615 | > 40 | –
CC(C)c1nnc(-c2ccc3ccn(CC(=O)Nc4ccccc4Cl)c3c2)o1 | > 10 | – | –
Cc1nnc(-c2ccc3ccn(CC(=O)Nc4ccccc4C#N)c3c2)o1 | 3.48 | > 40 | –
COc1cccc(NC(=O)Cn2ccc3ccc(-c4nnc(C)o4)cc32)c1 | 3.6 | > 40 | –
COc1ccccc1NC(=O)Cn1ccc2ccc(-c3nnc(C)o3)cc21 | > 10 | – | –
O=C(Cn1ccc2ccc(-c3cnn(C(F)F)c3)cc21)Nc1ccccc1Cl | 1.5 | > 40 | –
CCN(CC)CCCC(C)Nc1ccnc2cc(Cl)ccc12 (centres undefined) | – | – | Activity [8]: Active; Activity [9]: Active
COc1cc(NC(=O)Cn2cc(Cl)c3ccc(-c4cn(C)nc4C)cc32)cc(OC)c1OC | 0.022 | – | –
Cc1nnc(-c2ccc3ccn(CC(=O)Nc4ccccc4C(F)(F)F)c3c2)o1 | 3.1 | > 40 | –
Cc1ccc(-c2ccc3ccn(CC(=O)Nc4ccccc4Cl)c3c2)s1 | > 10 | – | –
O=C(Cn1ccc2ccc(-c3nnc(C(F)(F)F)o3)cc21)Nc1ccccc1Cl | > 10 | – | –
